Source: ChEMBL document CHEMBL2203153, “Synthesis of novel azo-resveratrol, azo-oxyresveratrol and their derivatives as potent tyrosinase inhibitors” (Bioorg Med Chem Lett, 2012)

Experiments:
[1] = molecular target: T1, Tyrosinase (Agaricus bisporus) (UniProt O42713); assay: Inhibition of mushroom tyrosinase using L-tyrosine as substrate at 50 uM after 30 mins by spectrophotometric analysis
T1 sequence (whole entry): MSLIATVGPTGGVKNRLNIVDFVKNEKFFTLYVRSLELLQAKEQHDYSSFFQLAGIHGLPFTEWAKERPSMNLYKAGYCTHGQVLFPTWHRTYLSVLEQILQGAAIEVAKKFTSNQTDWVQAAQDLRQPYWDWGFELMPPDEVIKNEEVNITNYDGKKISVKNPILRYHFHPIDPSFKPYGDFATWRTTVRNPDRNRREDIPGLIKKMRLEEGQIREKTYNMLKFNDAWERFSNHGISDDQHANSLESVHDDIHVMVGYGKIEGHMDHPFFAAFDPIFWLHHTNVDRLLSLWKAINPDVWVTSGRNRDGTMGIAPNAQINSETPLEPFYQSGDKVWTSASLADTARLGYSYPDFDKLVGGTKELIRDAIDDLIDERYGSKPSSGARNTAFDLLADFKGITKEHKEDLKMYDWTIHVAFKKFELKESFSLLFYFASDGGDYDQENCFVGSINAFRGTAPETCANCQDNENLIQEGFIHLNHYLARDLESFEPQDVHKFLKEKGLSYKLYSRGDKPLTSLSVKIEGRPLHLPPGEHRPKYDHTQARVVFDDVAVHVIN
Procedure, shortened: (§1)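 Mushroom tyrosinase (1000 units) was added to a mixture of 1 mM L-tyrosine and 50 mM phosphate buffer, pH 6.5, with test compound at the stated concentration. After 30 min at 25 °C, dopachrome formation was measured spectrophotometrically at OD492 and expressed as percent inhibition. Values are means ± S.E. of three experiments.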

[2] = molecular target: T1, Tyrosinase (Agaricus bisporus); assay: (§2) Inhibition of mushroom tyrosinase using L-tyrosine as substrate after 30 mins by spectrophotometric analysis
Procedure, shortened: (§3)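 Mushroom tyrosinase (1000 units) was added to assay mixture containing 1 mM L-tyrosine in 50 mM phosphate buffer, pH 6.5. Incubation ran 30 min at 25 °C, and dopachrome was read at 492 nm. Dose-dependent inhibition was run in triplicate at three doses. IC50 was taken from the inhibitor concentration versus product formation curve.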

Tyrosinase = molecular target: T2, Tyrosinase (Agaricus bisporus, UniProt O42713); assay: as §2; procedure, shortened: as §3
T2 sequence (O42713 whole entry): T1 sequence (whole entry)

[3] = molecular target: T1, Tyrosinase (Agaricus bisporus); assay: Inhibition of mushroom tyrosinase using L-tyrosine as substrate at 30 uM after 30 mins by spectrophotometric analysis; procedure, shortened: as §1
[4] = molecular target: T1, Tyrosinase (Agaricus bisporus); assay: Inhibition of mushroom tyrosinase using L-tyrosine as substrate at 15 uM after 30 mins by spectrophotometric analysis; procedure, shortened: as §1
[5] = molecular target: T1, Tyrosinase (Agaricus bisporus); assay: Inhibition of mushroom tyrosinase using L-tyrosine as substrate at 80 uM after 30 mins by spectrophotometric analysis; procedure, shortened: as §1
[6] = molecular target: T1, Tyrosinase (Agaricus bisporus); assay: Inhibition of mushroom tyrosinase using L-tyrosine as substrate at 5 uM after 30 mins by spectrophotometric analysis; procedure, shortened: as §1
[7] = molecular target: T1, Tyrosinase (Agaricus bisporus); assay: Inhibition of mushroom tyrosinase using L-tyrosine as substrate at 20 uM after 30 mins by spectrophotometric analysis; procedure, shortened: as §1
[8] = molecular target: T1, Tyrosinase (Agaricus bisporus); assay: Inhibition of mushroom tyrosinase using L-tyrosine as substrate at 10 uM after 30 mins by spectrophotometric analysis
Procedure, shortened: (§4)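 Mushroom tyrosinase (20 µL of 1000 units aqueous solution) in a 200 µL mixture with 1 mM L-tyrosine in 50 mM phosphate buffer, pH 6.5. Incubated 30 min at 25 °C; dopachrome read at 492 nm. Percent inhibition was measured at three doses per compound, in triplicate, to build dose–response curves.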

[9] = molecular target: T1, Tyrosinase (Agaricus bisporus); assay: Inhibition of mushroom tyrosinase using L-tyrosine as substrate at 1 uM after 30 mins by spectrophotometric analysis; procedure, shortened: as §4
[10] = molecular target: T1, Tyrosinase (Agaricus bisporus); assay: Inhibition of mushroom tyrosinase using L-tyrosine as substrate at 0.5 uM after 30 mins by spectrophotometric analysis; procedure, shortened: as §4

inhibition [1] [%] | inhibition [2] | IC50 (Tyrosinase) [µM] | other results | SMILES
6.38 |  |  |  | COc1ccc(/N=N/c2cc(OC)ccc2OC)c(O)c1
72.8 | Dose-dependent effect | 36.3 | inhibition [3]: 44.3%; inhibition [4]: 7.6% | Oc1ccc(/N=N/c2cc(O)cc(O)c2)cc1
48.5 |  |  |  | COc1cc(/N=N/c2ccc(O)cc2O)cc(OC)c1
41.5 |  |  |  | Oc1cc(O)cc(/N=N/c2ccc(O)cc2O)c1
1.03 |  |  |  | COc1cc(/N=N/c2ccc(O)c(OC)c2)cc(OC)c1
27.8 |  |  |  | COc1ccc(OC)c(/N=N/c2ccc(O)cc2O)c1
0.44 |  |  |  | COc1ccc(OC)c(/N=N/c2ccc(O)c(OC)c2)c1
56.2 | Dose-dependent effect | 50.2 | inhibition [5]: 61.4%; inhibition [6]: 8.4%; inhibition [7]: 46% | COc1cc(/N=N/c2ccc(O)cc2)cc(OC)c1
 | Dose-dependent effect | 26.6 | inhibition [8]: 38%; inhibition [9]: 16.3%; inhibition [10]: 13.7%; inhibition [3]: 47.8%; inhibition [6]: 27.1%; inhibition [7]: 47.3% | Oc1ccc(/C=C/c2cc(O)cc(O)c2)cc1 [RESVERATROL]
8.9 |  |  |  | COc1cc(/N=N/c2ccc(O)cc2OC)cc(OC)c1
